Bioassay records deposited in PubChem by several laboratories.
PKA-R2B activ: PKA-R2B complex activation. P22694+P31323. activation, % at 11.4 µM. actives 0.079% (n = 340,000). PKA-R2B holoenzyme dissociation, Cy5-IP20 fluorescence polarization; R2B truncated from residue 108, S112A mutant; 0% DMSO only, 100% 113 µM cGMP. AID 504700;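 active = activation above a cutoff set at the mean over all compounds plus 3 SD, cut at about 18% in these data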;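 note: higher means more holoenzyme dissociation and a rise in polarization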
Rin1-Abl PPI inh: inhibitors of human Rin1-Abl protein interaction; inhibition, % at 7.35 µM; P00519+Q13671; AID 588664; TR-FRET Rin1/Abl binding, biochemical; actives 0.4% (n = 360,000); in the data active = inhibition above about 5%, passing the limit was not always enough
Target sequence (P00519 whole entry, looked up): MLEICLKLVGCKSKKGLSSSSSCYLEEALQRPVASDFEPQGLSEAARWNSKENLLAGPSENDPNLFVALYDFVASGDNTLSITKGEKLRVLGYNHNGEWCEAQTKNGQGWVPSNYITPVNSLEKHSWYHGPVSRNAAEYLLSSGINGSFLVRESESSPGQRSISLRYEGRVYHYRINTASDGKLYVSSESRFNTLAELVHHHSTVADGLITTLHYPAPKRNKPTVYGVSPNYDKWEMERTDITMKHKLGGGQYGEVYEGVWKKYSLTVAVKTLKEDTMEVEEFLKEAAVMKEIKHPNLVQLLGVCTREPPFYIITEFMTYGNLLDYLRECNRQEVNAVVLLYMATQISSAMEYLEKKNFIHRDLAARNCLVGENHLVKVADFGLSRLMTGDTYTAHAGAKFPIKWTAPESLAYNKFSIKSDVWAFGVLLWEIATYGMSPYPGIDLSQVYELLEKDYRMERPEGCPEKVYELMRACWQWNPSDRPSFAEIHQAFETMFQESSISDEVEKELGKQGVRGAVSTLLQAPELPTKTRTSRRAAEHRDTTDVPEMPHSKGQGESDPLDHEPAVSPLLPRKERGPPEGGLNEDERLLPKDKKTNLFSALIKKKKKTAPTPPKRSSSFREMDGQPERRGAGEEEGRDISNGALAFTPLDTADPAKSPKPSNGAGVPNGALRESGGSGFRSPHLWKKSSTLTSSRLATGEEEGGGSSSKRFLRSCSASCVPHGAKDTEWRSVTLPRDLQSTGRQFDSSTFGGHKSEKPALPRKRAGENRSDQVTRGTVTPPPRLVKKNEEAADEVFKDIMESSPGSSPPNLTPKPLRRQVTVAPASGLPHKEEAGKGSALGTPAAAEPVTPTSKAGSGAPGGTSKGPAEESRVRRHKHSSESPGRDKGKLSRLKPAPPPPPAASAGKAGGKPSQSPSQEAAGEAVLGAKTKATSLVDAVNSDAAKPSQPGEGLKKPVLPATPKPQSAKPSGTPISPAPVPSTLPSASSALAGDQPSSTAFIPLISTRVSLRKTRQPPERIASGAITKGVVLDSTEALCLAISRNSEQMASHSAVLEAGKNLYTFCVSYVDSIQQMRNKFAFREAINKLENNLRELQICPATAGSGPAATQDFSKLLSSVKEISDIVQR
Target sequence (Q13671 whole entry, looked up): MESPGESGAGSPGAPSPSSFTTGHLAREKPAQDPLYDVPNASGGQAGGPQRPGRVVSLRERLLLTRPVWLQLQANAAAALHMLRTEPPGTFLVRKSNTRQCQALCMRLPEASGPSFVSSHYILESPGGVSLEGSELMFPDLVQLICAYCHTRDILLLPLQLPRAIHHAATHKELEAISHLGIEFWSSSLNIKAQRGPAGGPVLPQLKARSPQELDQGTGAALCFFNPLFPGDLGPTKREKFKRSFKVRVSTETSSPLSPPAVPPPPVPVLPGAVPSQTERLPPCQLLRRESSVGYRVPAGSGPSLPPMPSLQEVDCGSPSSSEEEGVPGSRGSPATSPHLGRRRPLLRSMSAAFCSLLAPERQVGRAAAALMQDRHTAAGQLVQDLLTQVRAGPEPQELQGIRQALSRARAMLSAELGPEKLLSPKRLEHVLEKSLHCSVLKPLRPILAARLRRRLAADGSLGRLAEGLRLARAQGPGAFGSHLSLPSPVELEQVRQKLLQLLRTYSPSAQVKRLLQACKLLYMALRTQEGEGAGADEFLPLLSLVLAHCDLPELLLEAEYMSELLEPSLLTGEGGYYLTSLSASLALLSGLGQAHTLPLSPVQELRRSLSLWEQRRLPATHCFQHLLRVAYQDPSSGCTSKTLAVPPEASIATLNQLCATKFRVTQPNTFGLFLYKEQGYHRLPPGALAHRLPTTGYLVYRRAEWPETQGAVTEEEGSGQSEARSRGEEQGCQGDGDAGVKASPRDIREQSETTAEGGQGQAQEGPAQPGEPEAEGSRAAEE
PKA-R1A act: PKA-R1A complex activation; activation, % at 11.4 µM; PKA-R1A dissociation, Cy5-IP20 fluorescence polarization; scaled: DMSO 0%, 113 µM cGMP 100%; actives 0.083% (n = 340,000); P00514+P68181;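 active = percent activation above the mean of all tested compounds plus 3 SD, cut at about 19% in these data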;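 note: higher means more PKAc released from R1A so a rise in polarization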
UCH37 inh: blocks the human deubiquitinase UCH37. inhibition, % (test concentration not listed). AID 588478. Q9Y5K5. purified proteasome/UCH37, Ub-AMC cleavage fluorescence. actives 0.33% (n = 330,000);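 active = mean inhibition over replicate wells above about 20%, limit read from the data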;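 note: 0% = compound-free wells with enzyme and 100% = wells lacking proteasome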
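Material: human UCH37 enzyme supplied as purified proteasome complex. Measure: % inhibition of Ub-AMC cleavage fluorescence. Medium: pH 7.4 Tris-HCl (50 mM) with ovalbumin, ATP-MgCl2, DTT. Times: 30 min preincubation with enzyme, 25 min cleavage at room temperature. Detection: AMC fluorescence intensity at 355/460 nm.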
Rin1 Abl conf: confirmation of inhibitors of human Rin1-Abl interaction. shares compounds with Rin1-Abl PPI inh. TR-FRET Rin1-Abl binding, purified proteins. inhibition, % at 7.35 µM. actives 49% (n = 1,300)
GFP quench: quenches GFP fluorescence, counter-screen for Rin1-Abl inhibitors. shares compounds with Rin1-Abl PPI inh. inhibitors/quenchers counterscreen. inhibition, % at 6.75 µM. actives 8.5% (n = 1,300). AID 602125;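 note: ABL1-eGFP fusion protein alone without its partner RIN1-SBP; 0% = protein with vehicle and 100% = wells lacking protein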
GFP quench DR: counter-screen for Rin1-Abl inhibitors: GFP quenchers, dose response. shares compounds with Rin1-Abl PPI inh. GFP fluorescence interference/quenching counterscreen. IC50, µM. 230 tested, under 10 active. AID 602182; call rule not given here;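 note: ABL1-eGFP fusion protein alone without its RIN1 binding partner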
The depositor's hits bear a star; x = no result shown; ! = repeats disagree. The list is not random: actives were taken first. Their share in the collection is about 0.79%. Cut-off read from the data, not from the text of the source, unless noted: active = inhibition above about 6.5%; inactive = the rest.

SMILES	PKA-R2B activ	Rin1-Abl PPI inh	PKA-R1A act	UCH37 inh	Rin1 Abl conf	GFP quench	others
CC[C@]12c3[nH]c4ccc(OC)cc4c3CCN1C(=O)C(CC(=O)NCC13CC4CC(CC(C4)C1)C3)C[C@@H]2C(=O)N1CCN(C(=O)C2CC2)CC1 (stereo not given in full)	0	19*	-2	2	24*	1	GFP quench DR=>68
Cc1ccc(NC2=C(Cl)C(=O)c3ccccc3C2=O)cc1	-9	-2	-6	2	x	x
Cc1ccc(-c2nnc(N3CCN(C(=O)c4ccco4)CC3)c3ccccc23)cc1	9	13*	-4	4	7.9*	1
O=C(COC(=O)c1cc(S(=O)(=O)N2CCOCC2)ccc1Cl)Nc1ccccc1Cl	1	3	5	-1	x	x
COc1ccccc1CC(NC(C)=O)C(=O)NC1CCN(S(=O)(=O)c2ccc(NC(C)=O)cc2)CC1 (stereo not given)	8	12*	4	-3	-1	-1
COCCN=c1scc(-c2ccco2)n1/N=C/c1ccc(O)c(O)c1O	-10	20*	-11	x	13*	11*
Cc1cc(N(CCO)CCO)nc(-n2nc(C)cc2C)n1	-1	-1	-2	0	x	x
CCCCC[C@@H]1C=C(C(=O)O)[C@H](c2ccc(Cl)cc2)N1S(=O)(=O)c1ccc(C)cc1	9	8.2*	9	x	-3	0
C=CCN=c1scc(-c2ccco2)n1/N=C/c1ccc(O)c(O)c1O	-2	11*	2	x	6	7.3*
COc1ccccc1/C=[N+](\[O-])C1SC(=S)N(C)C1(C)C (stereo not given)	-4	6.8*	-2	5	-3	0
Cc1ccc2nsnc2c1NC(=O)c1cccnc1Cl	-1	-3	-6	0	x	x
CCOc1ccc(OCCCC(=O)N(C)CC(=O)Nc2ccc(N3CCOCC3)cc2)cc1	-8	-1	-10	0	x	x
O=C(NCCC1=CCCCC1)c1ccc(Cl)c(S(=O)(=O)Nc2ccccc2)c1	-5	1	-7	13	x	x
C[C@@H]1O[C@@H](O[C@H]2[C@H](O)[C@@H](O)[C@H](Oc3c(-c4ccc(O)c(O)c4)oc4cc(O)cc(O)c4c3=O)O[C@@H]2CO)[C@H](O)[C@H](O)[C@H]1O	2	11*	-2	x	11*	3
C=CCn1c(O)c(N=NC(=S)Nc2ccccc2F)c2cc(S(=O)(=O)N3CCOCC3)ccc21	0	1	2	7	x	x
COc1ccc(CC(=O)OCC(=O)NCc2ccccc2Cl)cc1OC	1	10*	-9	2	3	0
Cc1ccc(S(=O)(=O)N2CCC(C(=O)NCc3cccnc3)CC2)cc1	6	5	-4	3	x	x
Cc1cccc(C(=O)Nc2ccc(S(=O)(=O)N3CCOCC3)cc2C)c1	9	3	-6	0	x	x
O=C1OC(NCc2cccnc2)(c2ccc(Cl)cc2)c2ccccc21 (stereo not given)	-4	12*	-1	1	7.4*	-2
Cc1ccc2[nH]c(=O)c(C3C(C#N)=C(N)Oc4c3ccc3cccnc43)cc2c1 (stereo not given)	6	9.8*	3	0	2	6
Cc1cc(NC(=O)CSc2ccccn2)no1	6	6	10	0	x	x
CN(CC(=O)Nc1ccc(N2CCOCC2)cc1)C(=O)CCCOc1ccc(Cl)cc1Cl	-7	11*	7	3	-2	0
O=C(CN1CCC(c2nc3ccccc3s2)CC1)NCc1ccccc1	10	-1	-17	0	x	x
O=C(Cc1ccc(NC2=NC3CS(=O)(=O)CC3S2)cc1)NCCc1ccccc1 (stereo not given)	11	6.5*	4	0	-1	0
COc1ccc(/C=C(/NC(=O)c2ccc([N+](=O)[O-])cc2)C(=O)NC(C)(C)C)cc1	-7	3	3	5	x	x
SMILES	PKA-R2B activ	Rin1-Abl PPI inh	PKA-R1A act	UCH37 inh	Rin1 Abl conf	GFP quench	others
CN(C(=O)c1ccc(NC(=O)Cc2ccc(NC(=O)C3CCN(C(=O)C4CCCCC4)CC3)cc2)cc1)C1CC1	7	68*	2	-2	66*	-1
CN(C(=O)c1ccc(NC(=O)Cc2ccc(NC(=O)C3CCCN(C(=O)C4CCCC4)C3)cc2)cc1)C1CC1 (stereo not given)	-4	13*	6	2	19*	2
Cc1c(C(=O)O)c(O)cc2c1C(=O)c1c(O)c([C@@H]3O[C@H](CO)[C@@H](O)[C@H](O)[C@H]3O)c(O)c(O)c1C2=O	-16	21*	-14	7	27*	5
Oc1ccc(C2CNCCc3c2cc(O)c(O)c3Cl)cc1 (stereo not given)	0	18*!	2	2	30*	8.4*
N=C1/C(=C/c2ccco2)C(=O)N=C2SC(CC(=O)N3CCCC3)=NN12	-1	0	3	19	x	x
CCc1ccc(-c2csc3[n+]2CCN3C(C)=O)cc1	-6	3	-1	1	x	x
O=C(c1ccco1)N1CCN(Cc2cc(=O)c(OCc3ccccc3Cl)co2)CC1	-5	14*	-11	5	10*	1
O=c1[nH]n(CC2COC3(CCCCC3)O2)c(=O)c2ccccc12 (stereo not given)	-3	34*	6	4	27*	0	GFP quench DR=>68
CCCCC(=O)Nc1cc([N+](=O)[O-])ccc1F	-8	0	8	3	x	x
COCCc1ncc(CN2CCC(C(=O)Nc3cccc(-c4cscn4)c3)CC2)cn1	-3	13*	-13	2	7.2*	-1
CCNc1nc(N2CCCCC2)nc(-n2nnc(C(=O)OCC)c2C)n1	-2	5.8*	8	-1	2	1
CN(C(=O)c1ccc(NC(=O)Cc2ccc(NC(=O)C3CCN(C(=O)CCc4ccccc4)CC3)cc2)cc1)C1CC1	4	12*	-5	0	17*	0
COc1ccc(NC2CCCN(C(=O)CCc3cccc(Cl)c3)C2)cc1 (stereo not given)	6	-3	-11	2	x	x
CCOC(=O)c1[nH]c(=O)[nH]c1CSCCO	4	8.1*	-3	3	12*	0
O=C(NC1CCN(S(=O)(=O)c2ccc(Cl)cc2)CC1)C1CCCCC1	-11	2	5	4	x	x
CN1C(=O)N(CC(=O)N2CCN(c3ncccn3)CC2)C(=O)C12CCCCC2	10	0	-1	3	x	x
CCN(CC)c1ccc(C=NN2CCCCCC2)cc1	-8	33*	4	0	-2	1
COc1ccc(/C=C/C(=O)NCC2COc3ccccc3O2)c(OC)c1 (stereo not given)	7	2	-7	0	x	x
CN(C(=O)c1ccc(NC(=O)Cc2ccc(NC(=O)C3CCN(C(=O)CCc4ccccc4)CC3)cc2)cc1)C1CCCC1	6	-1	-5	0	x	x
CN(CCc1ccccc1)C(=O)c1ccc(NC(=O)Cc2cccc(NC(=O)C3CCN(C(=O)c4ccccc4)CC3)c2)cc1	9	9.1*	-1	0	9.1*	1
